Here are results for twelve compounds from PubChem BioAssay.

A number with no mark means an inactive call. Results filed as inconclusive are left out. Active and inactive are the calls of the source.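 Rule for the calls, unless noted: active = growth inhibition above 25% in both replicates, a cutoff set 3 SD above the mean; inconclusive = above 25% in only one replicate; inactive = the rest.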

The viability is a read-out of living cells in per cent, often relative to untreated cells. As a reminder, the inhibition is the drop in the measured response relative to a control, in per cent.

Assay [1] can be described thus: S. cerevisiae growth inhibition in permissive medium (OD615), pilot counter-assay for S. cerevisiae lifespan shortening project, permissive growth control (AID 705). As to conditions: OD615, 24 h, at 10 µM, active compounds read high. Put shortly: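 Material: engineered DeaD yeast; compound dosing: one dose 10 µM, DMSO 0.25% final; measure: yeast growth inhibition indicated by reduced 24 h OD615; detection: OD615 turbidity read; incubation: cells pre-grown 4 h, then 24 h compound exposure, 30 °C humidified; medium: permissive synthetic complete medium with raffinose and galactose carbon sources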

Assay [2] can be described thus: S. cerevisiae growth inhibition in restrictive medium, OD615, pilot screen, restrictive growth control, yeast lifespan reduction project (AID 706;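 active = growth inhibition above a set limit, 3 SD over mean compound inhibition, in both replicates, cut at about 43% in these data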;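 note: modified DeaD lifespan yeast strain shifted to restrictive glucose medium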). As to conditions: OD615, 48 h, at 10 µM, active compounds read high. In outline: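 material = engineered S. cerevisiae DeaD strain | medium = glucose-based CSMM-D restrictive medium | times = 4 h pre-incubation, 48 h exposure at 30 °C | technique = OD615 absorbance reading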

Assay [3] is described as follows: doxorubicin toxicity protection in MRP-1 cells – H69AR cells, CellTiter-Glo, duplicate, MRP-1 activator project, pilot screen (AID 807;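 active = viability increase at or above a cutoff of the median across tested compounds plus 3 SD, cut at about 8.5% in these data, passing the limit was not always enough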;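 note: compound pretreatment 18-22 h then 72 h combined with doxorubicin; 0% = doxorubicin alone and 100% = vehicle without doxorubicin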). The following applies: H69AR viability with doxorubicin, CellTiter-Glo luminescence; at 10 µM; active compounds read high.
The nature of assay [4]: viability of HCT116 without oncogenic beta-catenin – human colon tumor cells, pilot screen (AID 823;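 active = cell viability at or below a set limit in both duplicate runs, the limit being the all-compound median minus 4 SD, cut at about 23% in these data, passing the limit was not always enough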;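 note: 0% = wells killed by 20 µM Hyamine and 100% = untreated DMSO cell wells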). As to conditions: HCT116 beta-catenin knockout viability, CellTiter-Glo, 60 h; at 10 µM; active compounds read low.
A short description of assay [5]: viability of PTEN-null HCT116 cells – cell-based, HCT116 clonal line, CellTiter-Glo, pilot screen (AID 824;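 active = viability at or below 27.92% in each of two runs, the all-compound median minus 4 SD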;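 note: 0% = 20 µM Hyamine control and 100% = vehicle cell control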). The following applies: HCT116 PTEN-deleted viability, 60 h, at 10 µM, active compounds read low.
Assay [6] can be described thus: RAM pathway blockade in budding yeast – dse1pr::URA3 reporter, 5-FOA selection, pilot screen (AID 869;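 active = inhibition over a set limit, the all-compound mean plus 3 SD, in both replicate runs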;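 note: 0% = DMSO wells with no growth and 100% = 10 µM 1-NA-PP1 with full growth; RAM network block rescues cells from 5-FOA so hits raise OD615 growth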). The following applies: S. cerevisiae dse1pr::URA3 5-FOA growth, OD615, 2 d; at 10 µM; active compounds read high; strain carries analog-sensitive mutant Cbk1 kinase.
Assay [7] is described as follows: RAM signaling pathway blockade in yeast – S. cerevisiae, Pdr1DBD-CYC8 efflux-inhibited sensitized strain, primary screen (AID 1298;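 active = RAM network inhibition above 8.4% in each of two replicates, 3 SD over the compound average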;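 note: 0% = DMSO untreated cells without growth and 100% = 10 µM 1-NA-PP1 full growth; higher means more yeast growth rescued from 5-FOA killing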). As to conditions: S. cerevisiae cbk1-as DSE1-URA3 strain, 5-FOA growth OD615, 2 d; at 50 µM; active compounds read high.

Regarding `Nc1ccc(SC(F)(F)F)cc1C(=O)c1ccccc1`, the values for the growth inhibition in assay [1] and in assay [2] were -6.7% and -13.2%, respectively. The viability increase in assay [3] was -0.99%. Moreover, the viability in assay [4] was 74%; in assay [5] it was 70.4%. The inhibition in assay [6] is -2.23%. For the same compound, in assay [7], the RAM network inhibition is 3.77%.
Take `Cc1cccc(C(=O)Nc2cc(=O)n(C)c(=O)n2C)c1`: the growth inhibition in assay [1] was -14.2%; in assay [2], -21.9%. For the same compound, in assay [3], the viability increase was -0.85%. Besides, the viability was 105% in assay [4] and 92.4% in assay [5]. The inhibition in assay [6] was 0.905%. The RAM network inhibition in assay [7] is 1.04%.
Consider `c1ccc(Nc2nc3ccccc3n3cnnc23)cc1`, for which the growth inhibition in assay [1] was -1.27%; in assay [2], 10.2%. The viability increase in assay [3] is -5.23%. Besides, the viability in assay [4] was 86.1%; in assay [5], 84.6%. The inhibition in assay [6] was 2.09%. The RAM network inhibition in assay [7] is -0.58%.
For `CC1=C(C(=O)Nc2ccccc2)C(c2ccco2)C(C#N)=C(SCc2ccccc2)N1` (centres undefined), the growth inhibition in assay [1] was 9%; in assay [2], 14.5%. Further, the viability increase in assay [3] is -7.63%. In addition, the values for the viability in assay [4] and in assay [5] were 11.8% (active) and 9.06% (active), respectively. The inhibition in assay [6] was 3.18%. The RAM network inhibition in assay [7] was 3.38%.
Regarding `COc1ccc(NC(=O)Nc2cccc(C)n2)cc1`, the results for the growth inhibition in assay [1] and in assay [2] were 6.65% and 21.5%, respectively. Also, in assay [3], the viability increase was -1.44%. Moreover, the figures for the viability in assay [4] and in assay [5] were 100% and 88.4%, respectively. In addition, the inhibition in assay [6] is 0.5%. In addition, the RAM network inhibition in assay [7] was 3.92%.
With `COc1ccc(OC)c(C2CC(=O)c3c([nH]c(C(=O)OCC4CCCO4)c3C)C2)c1` (centres undefined), the growth inhibition in assay [1] is -8.91%; in assay [2], -10.4%. In assay [3], the viability increase is -4.85%. Besides, the viability in assay [4] was 43.8%; in assay [5], 39%. The inhibition in assay [6] is 1.52%. In assay [7], the RAM network inhibition is 0.79%.
For the compound `CCOc1ccc(C(=O)Nc2cc(=O)n(C)c(=O)n2C)cc1`, the growth inhibition in assay [1] was -29.3%; in assay [2], -26.3%. In addition, the viability increase in assay [3] was -0.98%. The viability was 101% in assay [4] and 97.5% in assay [5]. In assay [6], the inhibition was 1.9%. Also, the RAM network inhibition in assay [7] was 0.62%.
Regarding `CCn1cc(C(=O)OCC(=O)Nc2c(C)n(C)n(-c3ccccc3)c2=O)c(=O)c2ccc(C)nc21`, the results for the growth inhibition in assay [1] and in assay [2] were -11.8% and -0.91%, respectively. Also, the viability increase in assay [3] was -0.65%. The viability was 97.6% in assay [4] and 95% in assay [5]. Moreover, in assay [6], the inhibition is 0.195%. Also, in assay [7], the RAM network inhibition is 0.21%.
For the compound `CCSc1nc2c([nH]c3ccccc32)c(=O)n1C`, the growth inhibition in assay [1] is -14.2%; in assay [2], -9.45%. The viability increase in assay [3] was -4.7%. For the same compound, the viability was 105% in assay [4] and 100% in assay [5]. The inhibition in assay [6] is 3.67%. Further, the RAM network inhibition in assay [7] is 0.53%.
For `CCC(=O)N1CC2(C)CN(C(=O)CC)CC(C)(C1)C2`, the growth inhibition in assay [1] is -6.27%; in assay [2], -24.9%. Also, the viability increase in assay [3] was -0.75%. The viability was 95.3% in assay [4] and 97% in assay [5]. The inhibition in assay [6] is 1.59%. Moreover, the RAM network inhibition in assay [7] was -0.16%.
For the compound `CCOC(=O)N1CCC(N2Cc3cccc(C(=O)Nc4ccc(OC)c(OC)c4)c3C2=O)CC1`, the growth inhibition in assay [1] is -7.4%; in assay [2], -0.92%. Besides, the viability increase in assay [3] is -3.99%. For the same compound, the viability in assay [4] is 66.2%; in assay [5], 66.8%. Moreover, the inhibition in assay [6] is 2.03%. For the same compound, in assay [7], the RAM network inhibition is 1.98%.
As to `COC(=O)C(C)n1cnc2c(nnn2-c2cccc(Cl)c2)c1=O` (centres undefined), the growth inhibition in assay [1] is -6.67%; in assay [2], 1.2%. Further, the viability increase in assay [3] was 2.08%. In addition, the figures for the viability in assay [4] and in assay [5] were 110% and 99%, respectively. For the same compound, the inhibition in assay [6] was 0.05%. For the same compound, the RAM network inhibition in assay [7] was 6.76%.
